The values below come from article PMC6557127 (Journal of molecular and cellular cardiology, 2019).

For series [1], the target named is natriuretic peptide clearance receptor (NPRC), tagged with green fluorescence protein (UniProt P17342). The series can be described thus: AlphaScreen or HTRF. (In Alpha technology, singlet oxygen from a donor bead excites a nearby acceptor bead.)
For another series, the target named is T1, human pGC-B receptor (Homo sapiens, UniProt P20594).
T1 sequence (P20594 23-1047): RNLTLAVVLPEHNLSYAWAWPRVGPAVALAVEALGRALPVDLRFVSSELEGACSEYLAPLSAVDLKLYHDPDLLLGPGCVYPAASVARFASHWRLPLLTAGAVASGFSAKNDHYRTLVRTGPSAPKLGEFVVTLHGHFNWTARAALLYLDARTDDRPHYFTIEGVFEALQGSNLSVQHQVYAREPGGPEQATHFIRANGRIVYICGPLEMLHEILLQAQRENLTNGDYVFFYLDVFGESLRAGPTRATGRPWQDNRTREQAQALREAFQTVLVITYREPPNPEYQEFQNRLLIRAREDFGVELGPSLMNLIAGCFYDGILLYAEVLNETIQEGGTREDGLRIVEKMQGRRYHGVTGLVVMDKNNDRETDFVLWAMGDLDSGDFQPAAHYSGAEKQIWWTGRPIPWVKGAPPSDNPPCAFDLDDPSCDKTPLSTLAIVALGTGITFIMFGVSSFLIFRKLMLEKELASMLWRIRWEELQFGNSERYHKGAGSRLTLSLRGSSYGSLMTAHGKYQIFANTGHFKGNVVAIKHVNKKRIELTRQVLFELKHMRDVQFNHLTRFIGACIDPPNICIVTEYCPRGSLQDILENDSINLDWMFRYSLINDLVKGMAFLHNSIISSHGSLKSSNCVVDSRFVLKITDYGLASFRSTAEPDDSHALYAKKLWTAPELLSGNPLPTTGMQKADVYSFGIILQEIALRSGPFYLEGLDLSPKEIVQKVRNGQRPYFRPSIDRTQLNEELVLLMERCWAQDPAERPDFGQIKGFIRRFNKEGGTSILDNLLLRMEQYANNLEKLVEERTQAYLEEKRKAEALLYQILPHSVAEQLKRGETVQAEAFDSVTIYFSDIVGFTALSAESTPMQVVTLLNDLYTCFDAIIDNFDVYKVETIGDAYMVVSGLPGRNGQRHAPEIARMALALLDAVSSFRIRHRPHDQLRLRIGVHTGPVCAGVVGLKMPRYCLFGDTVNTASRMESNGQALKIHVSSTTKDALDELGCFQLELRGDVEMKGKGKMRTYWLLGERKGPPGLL
Nature of the series: cGMP generation in HEK293 cells overexpressing human pGC-B. The series is classed as cell-based. The following applies: 10^−8.5 to 10^−6 M, 10 min, 0.5 mM IBMX, intracellular cGMP ELISA, triplicate. Put shortly:
(§1)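 HEK293 cells stably expressing human pGC-A or pGC-B, or parental cells, were kept in DMEM with 10% FBS and 250 ug/ml G418. Cells were grown overnight to 80–90% confluency. They were treated for 10 min with serial concentrations (10−10 to 10−6 M) in HBSS containing 0.1% BSA, 2 mM HEPES and 0.5 mM IBMX; buffer alone served as vehicle. After a PBS wash and lysis in 0.1 M HCl, intracellular cGMP was measured by ELISA.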
In general terms: An ELISA detects its analyte on a solid surface through an enzyme-linked reagent.

The nature of a further series: Plasma CNP-like levels. The following applies: low, medium and high dose (4.55, 45.5, 455 pmol/kg/min) IV infusion 75 min, normal rats, RIA, n=4/group. The series is classed as in vivo, Fischer rats. The method in brief: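 They then received a 75 min continuous IV infusion (15 min lead-in) of native peptide, analogue or 0.9% saline vehicle with inulin. Infusion rate was weight-adjusted. Blood was taken after the 60 min clearance period. A non-equilibrium RIA used a CNP-sequence antibody (standard curve 0.5–128 pg; <1% cross-reactivity with ANP, BNP).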

The nature of series [2]: Blood pressure and renal function with acute IV infusion. In kind it is in vivo, Fischer rats. The following applies: mean ± SEM, n=4/group; for UV (urine flow): 60 min clearance; for UNaV (urinary sodium excretion rate): flame photometry; for GFR (glomerular filtration rate): inulin clearance; for ΔMAP (change in mean arterial pressure): normal rats. Put shortly: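 Male Fischer rats (about 2 months, 200–250 g) under isoflurane (2–3% in oxygen) had jugular vein, carotid artery and bladder catheters. After 30 min equilibration with IV inulin and saline, test compound or 0.9% saline vehicle was infused IV with inulin for 75 min, including a 15 min lead-in. BP was recorded and urine collected over a 60 min clearance period. Urinary sodium was measured by flame photometry and inulin by anthrone; GFR was taken from inulin clearance. n=4/group.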

Another series has as its system parental HEK293 cells. Nature of the series: cGMP generation in parental. In kind it is cell-based, human. The note with it: levels similar to vehicle treatment (Supplemental Figure 2). The method in brief: as §1
For the next series, the target named is T2, human pGC-A receptor (Homo sapiens, UniProt P16066).
T2 sequence (P16066 33-1061): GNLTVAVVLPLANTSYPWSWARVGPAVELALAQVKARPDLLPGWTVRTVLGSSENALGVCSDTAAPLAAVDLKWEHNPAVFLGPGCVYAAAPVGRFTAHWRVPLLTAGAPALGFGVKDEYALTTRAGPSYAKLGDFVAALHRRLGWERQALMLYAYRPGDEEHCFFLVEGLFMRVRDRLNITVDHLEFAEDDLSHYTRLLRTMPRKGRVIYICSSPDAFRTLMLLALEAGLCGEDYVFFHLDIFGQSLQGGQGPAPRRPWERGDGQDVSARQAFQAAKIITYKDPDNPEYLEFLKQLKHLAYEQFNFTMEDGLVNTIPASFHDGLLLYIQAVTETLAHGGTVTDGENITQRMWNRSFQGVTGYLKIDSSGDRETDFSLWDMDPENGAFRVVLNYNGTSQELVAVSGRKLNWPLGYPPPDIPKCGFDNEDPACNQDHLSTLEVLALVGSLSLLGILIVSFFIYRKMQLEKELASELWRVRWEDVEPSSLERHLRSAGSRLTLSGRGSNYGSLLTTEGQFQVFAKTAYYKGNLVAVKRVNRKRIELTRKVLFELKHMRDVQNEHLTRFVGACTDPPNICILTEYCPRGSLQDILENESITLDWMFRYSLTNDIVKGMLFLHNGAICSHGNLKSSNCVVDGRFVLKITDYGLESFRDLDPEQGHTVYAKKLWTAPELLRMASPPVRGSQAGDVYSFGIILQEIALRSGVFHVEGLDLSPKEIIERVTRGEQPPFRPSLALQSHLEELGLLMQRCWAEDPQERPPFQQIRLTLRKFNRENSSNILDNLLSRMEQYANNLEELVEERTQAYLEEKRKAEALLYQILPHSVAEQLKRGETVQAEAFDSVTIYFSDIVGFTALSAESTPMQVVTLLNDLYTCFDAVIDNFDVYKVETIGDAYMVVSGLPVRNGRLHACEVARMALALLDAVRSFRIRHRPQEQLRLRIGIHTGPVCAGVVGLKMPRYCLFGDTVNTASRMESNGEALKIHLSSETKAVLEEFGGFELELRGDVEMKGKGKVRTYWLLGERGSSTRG
The series can be described thus: cGMP generation in HEK293 cells overexpressing human pGC-A. In kind it is cell-based. The note with it: mean±SEM. Put shortly: as §1

The mark [3] stands for this setting: High = 455 pmol/kg/min IV infusion.
Setting [4] is: Low = 4.55 pmol/kg/min IV infusion.
Setting [5] is: Medium = 45.5 pmol/kg/min IV infusion.

Chain of natriuretic peptide clearance receptor (NPRC), tagged with green fluorescence protein (P17342 27-541): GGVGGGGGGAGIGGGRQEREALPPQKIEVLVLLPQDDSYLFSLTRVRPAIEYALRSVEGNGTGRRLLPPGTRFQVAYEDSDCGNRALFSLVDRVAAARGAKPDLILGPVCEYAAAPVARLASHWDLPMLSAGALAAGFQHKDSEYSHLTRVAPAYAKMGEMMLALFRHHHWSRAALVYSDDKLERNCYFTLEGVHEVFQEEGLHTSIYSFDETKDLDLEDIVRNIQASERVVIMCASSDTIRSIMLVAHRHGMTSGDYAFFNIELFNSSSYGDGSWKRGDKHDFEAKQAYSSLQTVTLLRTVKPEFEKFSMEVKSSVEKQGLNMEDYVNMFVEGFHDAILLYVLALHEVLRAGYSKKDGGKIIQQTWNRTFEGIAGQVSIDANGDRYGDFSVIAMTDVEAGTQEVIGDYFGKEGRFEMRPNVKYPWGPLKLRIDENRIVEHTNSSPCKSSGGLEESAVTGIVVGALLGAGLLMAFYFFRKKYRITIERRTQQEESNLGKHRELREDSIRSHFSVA

“C53, the 53-AA intermediate form of proCNP processing (peptide)” returned an AlphaScreen signal in series [1] of 200.

As to “NH2-GLSKGCFGLKLDRIGSMSGLGC-COOH [CNP, C-type natriuretic peptide, reference compound]”, the “cGMP generation in HEK293 pGC-B cells compared to vehicle” value on human pGC-B receptor was “significant cGMP generation”. Moreover, the “Plasma CNP-like levels (CLL)” value in “Plasma CNP-like levels” is “increased plasma CLL levels in a dose-dependent manner”. Also, in series [2] (setting [3]), the “UV (urine flow)” value stood at 9.8 ± 0.3 µL/min, the “UNaV (urinary sodium excretion rate)” value is listed as 0.9±0.1 uEq/min and the “GFR (glomerular filtration rate)” value amounted to 1.3 ± 0.1 mL/min. In series [2] (setting [4]), the “UV (urine flow)” value came to 11.3 ± 1.0 µL/min, the “UNaV (urinary sodium excretion rate)” value came to 0.8±0.1 uEq/min, the “GFR (glomerular filtration rate)” value came to 1.2 ± 0.1 mL/min and the “ΔMAP (change in mean arterial pressure)” value was −0.9±0.9 mmHg. In addition, in series [2] (setting [5]), the “UV (urine flow)” value is 10.0 ± 0.9 µL/min, the “UNaV (urinary sodium excretion rate)” value was found to be 0.7±0.1 uEq/min, the “GFR (glomerular filtration rate)” value is 1.2 ± 0.2 mL/min and the “ΔMAP (change in mean arterial pressure)” value is −1.9±0.5 mmHg. Further, the “cGMP generation in parental HEK293 cells” value in the series on parental HEK293 cells was “did not generate cGMP”.

For the substance b-type natriuretic peptide [BNP], the results for the “cGMP in HEK293 pGC-A cells” value with human pGC-A receptor (10^−6 M), in the series with human pGC-A receptor (10^−8 M) and with human pGC-A receptor (10^−10 M) were 1028±73 pmol/mL, 385±66 pmol/mL and 5±1 pmol/mL, respectively.
